Experimental data published in PMC11956031 (RSC Medicinal Chemistry, 2025).

Tests used:
[1] = test system: NTERA-2 (embryonal) cancer cells; assay: MTT cytotoxicity, NTERA-2 cells, 72 h; assay type: cell-based, human; settings: read-out: IC50 NTERA-2, 72 h incubation
Method in brief: (§1)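 Cells kept in log phase at 37 °C, 5% CO2, 10% FCS, 2 mM L-glutamine; RPMI-1640 for HCT-15, PSN-1, NTERA-2, 2008 and C13*; DMEM for MDA-MB-231 and HEK293; F-12 HAM's for CHO. C13* selected from 2008 with low-dose cisplatin. 72 h exposure, 0.5% final DMSO. IC50 at 570 nm vs untreated by 4-PL. RF = C13*/2008 IC50; panel average of IC50s.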

[2] = test system: 2008 cancer cell spheroids; assay: 3D spheroids APH assay, 2008; assay type: cell-based, human; settings: read-out: IC50 3D spheroids 2008, 72 h incubation
Method in brief: (§2)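 2.5 × 10^3 2008 or NTERA-2 cells per well grown as spheroids in phenol red-free F-12 HAM's with 10% FCS and 20% methyl cellulose stock. Treated 72 h; DMSO stocks, 0.5% final DMSO; cisplatin from 0.9% NaCl. Viability by modified acid phosphatase assay. IC50 from 405 nm absorbance vs untreated, 4-PL fit.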

[3] = test system: 2008 (ovarian) cancer cells; assay: MTT cytotoxicity, 2008 cells, 72 h; assay type: cell-based, human; settings: read-out: IC50 2008, 72 h incubation
Method in brief: as §1

[4] = test system: NTERA-2 cancer cell spheroids; assay: 3D spheroids APH assay, NTERA-2; assay type: cell-based, human; settings: read-out: IC50 3D spheroids NTERA-2, 72 h incubation
Method in brief: as §2

[5] = test system: PSN-1 (pancreatic) cancer cells; assay: MTT cytotoxicity, PSN-1 cells, 72 h; assay type: cell-based, human; settings: read-out: IC50 PSN-1, 72 h incubation
Method in brief: as §1

[6] = test system: HCT-15 (colorectal) cancer cells; assay: MTT cytotoxicity, HCT-15 cells, 72 h; assay type: cell-based, human; settings: read-out: IC50 HCT-15, 72 h incubation
Method in brief: as §1

[7] = test system: MDA-MB-231 (breast) cancer cells; assay: MTT cytotoxicity, MDA-MB-231 cells, 72 h; assay type: cell-based, human; settings: read-out: IC50 MDA-MB-231, 72 h incubation
Method in brief: as §1

[8] = test system: C13* cancer cells (ovarian, resistant to cisplatin); assay: MTT cytotoxicity, cisplatin-resistant C13* cells, 72 h; assay type: cell-based, human
Method in brief: as §1

[9] = test system: human embryonic kidney (HEK-293) cells; assay: MTT cytotoxicity, non-tumor HEK-293 cells; assay type: cell-based; settings: read-out: IC50 HEK-293, 72 h incubation
Method in brief: as §1

[10] = test system: Chinese hamster ovary (CHO) cells; assay: MTT cytotoxicity, non-tumor CHO cells; assay type: cell-based; settings: read-out: IC50 CHO, 72 h incubation
Method in brief: as §1

## N.N.[Cl][Pt][Cl] [Cisplatin, cisplatin]
[1]
  IC50: 15 ± 3 µM
[2]
  IC50: 13.9 ± 0.8 µM
[3]
  IC50: 2 ± 1 µM
[4]
  IC50: 50 ± 5 µM
[5]
  IC50: 12 ± 3 µM
[6]
  IC50: 14 ± 2 µM
[7]
  IC50: 22 ± 4 µM
[8]; in brackets, ratio IC50 resistant C13* / sensitive 2008 cells
  resistance factor (RF): 11.7
[8]; read-out: IC50 C13*, 72 h incubation, MTT, cisplatin-resistant cells
  IC50: 25 ± 2 µM
[9]
  IC50: 14 ± 3 µM
[10]
  IC50: 29 ± 3 µM
